# Data taken from ChEMBL document CHEMBL1123186, “Enzymatic phosphorylation of the antiherpetic agent 9-[(2,3-dihydroxy-1-propoxy)methyl]guanine” (1986).
# Columns and labels:
# Assay type in all cases: functional
# [1] = system: Human alphaherpesvirus 1; assay: Compound was tested for the inhibition of HSV-1 polymerase; design: concentration or dose not given beside the values
# In short: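 Analog first phosphorylated 3 h at 37 °C with HSV1 TK, GMP kinase, creatine kinase/phosphocreatine, 5 mM ATP and HSV1-infected HeLa crude extract; 20 µL aliquots added to 100 µL polymerase mix with 50 mM Tris pH 8, 5 mM MgCl2, activated salmon sperm DNA, 0.05 mM each dNTP ([3H]dTTP), 0.1 M (NH4)2SO4, and infected-HeLa extract or purified HSV1 polymerase; 1 h 37 °C; TCA-precipitable counts.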
# [2] = system: Human alphaherpesvirus 1; assay: Phosphorylation by HSV-1 thymidine kinase
# In short: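 Affinity-purified HSV1 TK (1 unit) from infected HeLa cells, 37 °C for 1 h, with 40 µg nucleoside in 50% Me2SO. Buffer: 50 mM Tris pH 7.5, 5 mM MgCl2, 5 mM ATP, 2 mM DTT, 2.5 mM NaF, 15 mM phosphocreatine, creatine kinase and BSA. Nucleoside and phosphates separated by anion-exchange HPLC (KH2PO4 gradient, pH 3.0) and quantified from peak areas.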
# [3] = system: MRC5; assay: Compound was tested for 50% inhibition of HSV-1 induced cytopathic effect in MRC-5 cells; 3-6; conditions: Homo sapiens, read-out: ED50 (the source's name)
# [4] = system: MRC5; assay: Compound was tested for 50% inhibition of HSV-1 induced cytopathic effect in MRC-5 cells; Not active; conditions: Homo sapiens, read-out: ED50 (the source's name)
# [5] = system: MRC5; assay: Compound was tested for 50% inhibition of HSV-1 induced cytopathic effect in MRC-5 cells; conditions: Homo sapiens, read-out: ED50 (the source's name)
# [6] = molecular target: T1, DNA polymerase alpha catalytic subunit (Homo sapiens) (UniProt P09884); assay: Compound was tested for the inhibition of HeLa DNA polymerase; conditions: concentration not given here
# T1 sequence (whole entry): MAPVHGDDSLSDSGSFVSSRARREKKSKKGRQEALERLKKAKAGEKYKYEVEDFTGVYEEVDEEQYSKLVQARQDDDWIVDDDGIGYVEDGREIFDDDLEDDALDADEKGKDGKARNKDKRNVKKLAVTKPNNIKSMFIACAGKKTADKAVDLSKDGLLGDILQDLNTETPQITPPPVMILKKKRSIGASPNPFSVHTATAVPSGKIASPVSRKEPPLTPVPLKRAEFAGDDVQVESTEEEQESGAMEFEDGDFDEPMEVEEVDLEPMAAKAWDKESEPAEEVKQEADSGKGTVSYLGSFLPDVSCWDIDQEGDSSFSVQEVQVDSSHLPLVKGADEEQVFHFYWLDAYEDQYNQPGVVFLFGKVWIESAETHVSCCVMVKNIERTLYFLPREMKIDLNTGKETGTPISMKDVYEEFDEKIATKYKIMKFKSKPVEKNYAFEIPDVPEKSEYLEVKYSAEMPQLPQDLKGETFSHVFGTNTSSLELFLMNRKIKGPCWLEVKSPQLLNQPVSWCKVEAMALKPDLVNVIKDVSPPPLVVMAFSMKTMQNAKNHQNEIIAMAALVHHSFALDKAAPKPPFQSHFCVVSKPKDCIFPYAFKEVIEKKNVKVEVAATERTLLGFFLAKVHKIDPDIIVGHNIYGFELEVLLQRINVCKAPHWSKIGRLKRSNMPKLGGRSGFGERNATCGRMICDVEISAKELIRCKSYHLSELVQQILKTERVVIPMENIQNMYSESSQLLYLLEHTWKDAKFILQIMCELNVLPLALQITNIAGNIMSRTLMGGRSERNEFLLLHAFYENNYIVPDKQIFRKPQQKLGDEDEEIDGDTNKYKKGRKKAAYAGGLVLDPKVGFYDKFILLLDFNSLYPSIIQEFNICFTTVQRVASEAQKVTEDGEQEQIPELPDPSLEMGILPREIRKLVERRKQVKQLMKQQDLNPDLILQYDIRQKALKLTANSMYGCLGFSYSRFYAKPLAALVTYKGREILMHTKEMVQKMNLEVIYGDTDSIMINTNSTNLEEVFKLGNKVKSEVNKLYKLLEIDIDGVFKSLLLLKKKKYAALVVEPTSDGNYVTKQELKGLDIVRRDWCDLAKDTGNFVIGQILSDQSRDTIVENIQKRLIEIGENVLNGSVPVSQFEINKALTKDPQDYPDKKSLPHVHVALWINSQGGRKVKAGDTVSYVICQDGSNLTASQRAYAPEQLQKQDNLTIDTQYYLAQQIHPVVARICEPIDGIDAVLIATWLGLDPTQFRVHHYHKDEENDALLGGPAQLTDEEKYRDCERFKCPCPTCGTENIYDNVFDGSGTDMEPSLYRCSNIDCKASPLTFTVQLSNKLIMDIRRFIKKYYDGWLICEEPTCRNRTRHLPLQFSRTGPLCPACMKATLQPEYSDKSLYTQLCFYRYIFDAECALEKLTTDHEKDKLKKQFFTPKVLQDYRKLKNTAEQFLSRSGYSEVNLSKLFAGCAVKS
# In short: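 Cellular polymerase taken from crude HSV1-infected HeLa extract, assayed without (NH4)2SO4. Inhibitor came as 20 µL of a 3-h, 37 °C enzymatic phosphorylation mixture, in 50 mM Tris pH 8 with 5 mM MgCl2, activated salmon sperm DNA and 0.05 mM each dNTP ([3H]dTTP). Incubation 1 h at 37 °C, then TCA-insoluble radioactivity counted.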
inhibition [6] [%],Compound,Inhibition [1] [%],Phosphorylation [2] [%],other results
,Nc1nc(O)c2ncn(COCC(O)CO)c2n1 (centres undefined) [listing 1 of 2 here],36,59,EC50 [3]: 3 µg/mL
,Nc1nc(O)c2ncn(COCC(O)CF)c2n1 (centres undefined),,4,EC50 [4]: > 100 µg/mL
,Nc1nc(O)c2ncn(COCCCO)c2n1,,88,EC50 [5]: 50 µg/mL
17,Nc1nc2c(ncn2COC(CO)CO)c(=O)[nH]1 [GANCICLOVIR],60,,
,Nc1nc(O)c2ncn(COCC(F)CO)c2n1 (centres undefined),,42,EC50 [5]: 25 µg/mL
6,Nc1nc(O)c2ncn(COCC(O)CO)c2n1 (centres undefined) [listing 2 of 2 here],,,
37,Nc1nc2c(ncn2COCCO)c(=O)[nH]1 [ACYCLOVIR],86,,
10,"Nc1nc(O)c2ncn(COCC(O)CO)c2n1 (single isomer, unassigned; form 1) [listing 1 of 2 here]",,,
,CC(O)COCn1cnc2c(O)nc(N)nc21 (centres undefined),,5,EC50 [5]: 100 µg/mL
,"Nc1nc(O)c2ncn(COCC(O)CO)c2n1 (single isomer, unassigned; form 1) [listing 2 of 2 here]",54,,
,"Nc1nc(O)c2ncn(COCC(O)CO)c2n1 (single isomer, unassigned; form 2)",14,,
